Values after ≈ are worked out from the molar mass of the structure shown. Active and inactive are the calls of the source. The calls are words filed in the database; no cut-off is given here.
Experiments:
[1] = Cytotoxicity against human […] cells assessed as growth inhibition after 72 hrs by SRB assay; format: functional; conditions: Homo sapiens, HCT9, 72 h; read-out: ED50 (the source's name)
Outline: (§1)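 Sulforhodamine B assay run by NCI-validated procedure. Cells grown at 37 °C under humidified 5% CO2 in RPMI-1640 with 25 mM HEPES, […] (w/v) sodium bicarbonate, 10% (v/v) FBS and 100 μg/mL kanamycin. Compounds came from DMSO stocks, with final DMSO ≤ 1% (v/v). Continuous exposure for 72 h. ED50 (μg/mL, 50% cell-number reduction) interpolated from dose-response data. Triplicate tests. Doxorubicin served as positive control.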

1A9 = test: Cytotoxicity against human 1A9 cells assessed as growth inhibition after 72 hrs by SRB assay; format: functional; conditions: for EC50: Homo sapiens, 1A9, 72 h, read-out: ED50 (the source's name); outline: as §1
SK-MEL-2 = test: Cytotoxicity against human SK-MEL-2 cells assessed as growth inhibition after 72 hrs by SRB assay; format: functional; conditions: for EC50: Homo sapiens, SK-MEL-2, 72 h, read-out: ED50 (the source's name); outline: as §1
A549 = test: Cytotoxicity against human A549 cells assessed as growth inhibition after 72 hrs by SRB assay; format: functional; conditions: Homo sapiens, A549, 72 h; read-out: ED50 (the source's name); outline: as §1
CAKI-1 = test: Cytotoxicity against human CAKI-1 cells assessed as growth inhibition after 72 hrs by SRB assay; format: functional; conditions: for EC50: Homo sapiens, CAKI-1, 72 h, read-out: ED50 (the source's name); outline: as §1
KBVIN = test: (§2) Cytotoxicity against human KBVIN cells assessed as growth inhibition after 72 hrs by SRB assay; format: functional; outline: as §1
MCF7 = test: Cytotoxicity against human MCF7 cells assessed as growth inhibition after 72 hrs by SRB assay; format: functional; conditions: Homo sapiens, MCF7, 72 h; read-out: ED50 (the source's name); outline: as §1
KB = test: Cytotoxicity against human KB cells assessed as growth inhibition after 72 hrs by SRB assay; format: functional; conditions: Homo sapiens, KB, 72 h; read-out: ED50 (the source's name); outline: as §1
PC-3 = test: Cytotoxicity against human PC3 cells assessed as growth inhibition after 72 hrs by SRB assay; format: functional; conditions: for EC50: Homo sapiens, PC-3, 72 h, read-out: ED50 (the source's name); outline: as §1
[2] = Cytotoxicity against human U87MG cells assessed as growth inhibition after 72 hrs by SRB assay; format: functional, U-87MG ATCC; conditions: Homo sapiens, U-87 MG, 72 h; read-out: ED50 (the source's name); outline: as §1
[3] = as §2; format: functional; conditions: Homo sapiens, KBVIN, 72 h; read-out: ED50 (the source's name); outline: as §1

Compound | EC50 [1] | EC50 (1A9) | EC50 (SK-MEL-2) | EC50 (A549) | EC50 (CAKI-1) | growth inhibition (GI) (KBVIN) | EC50 (MCF7) | EC50 (KB) | EC50 (PC-3) | EC50 [2] | EC50 [3] | growth inhibition (GI) (1A9) | growth inhibition (GI) (SK-MEL-2) | growth inhibition (GI) (CAKI-1) | growth inhibition (GI) (PC-3)
COc1c(CC(O)C(C)(C)O)cc2ccc(=O)oc2c1O (centres undefined) | 6.7 µg/mL (≈ 22.8 µM) | 1.5 µg/mL (≈ 5.1 µM) | 1.3 µg/mL (≈ 4.42 µM) | 10.8 µg/mL (≈ 36.7 µM) | 1.5 µg/mL (≈ 5.1 µM) | inactive | > 20 µg/mL |  |  |  |  |  |  |  | 
C[C@@H]1O[C@H](O[C@@H]2CC[C@]3(C=O)[C@H]4CC[C@]5(C)[C@@H](C6=CC(=O)OC6)CC[C@]5(O)[C@@H]4CC[C@]3(O)C2)[C@H](O)[C@H](O)[C@H]1O [ANTIAROSIDE C] | 1.5 µg/mL (≈ 2.72 µM) | 0.39 µg/mL (≈ 0.708 µM) | 0.26 µg/mL (≈ 0.472 µM) | 0.48 µg/mL (≈ 0.872 µM) | 0.32 µg/mL (≈ 0.581 µM) |  | 1.4 µg/mL (≈ 2.54 µM) | 1.5 µg/mL (≈ 2.72 µM) | 0.42 µg/mL (≈ 0.763 µM) | 1.7 µg/mL (≈ 3.09 µM) | 1.6 µg/mL (≈ 2.91 µM) |  |  |  | 
C[C@]12CC[C@H]3[C@@H](CC[C@]4(O)C[C@@H](O)CC[C@]34C=O)[C@@]1(O)CC[C@@H]2C1=CC(=O)OC1 [STROPHANTHIDIN] | 0.51 µg/mL (≈ 1.26 µM) | 0.15 µg/mL (≈ 0.371 µM) | 0.13 µg/mL (≈ 0.321 µM) | 0.11 µg/mL (≈ 0.272 µM) | 0.14 µg/mL (≈ 0.346 µM) |  | 0.38 µg/mL (≈ 0.939 µM) | 0.61 µg/mL (≈ 1.51 µM) | 0.17 µg/mL (≈ 0.42 µM) | 0.72 µg/mL (≈ 1.78 µM) | 0.69 µg/mL (≈ 1.71 µM) |  |  |  | 
CC(C)(O)[C@@H]1Cc2cc3ccc(=O)oc3cc2O1 [MARMESIN] |  |  |  | > 20 µg/mL |  | inactive | > 20 µg/mL |  |  |  |  | inactive | inactive | inactive | inactive
C[C@H]1O[C@H](O[C@H]2CC[C@]3(C=O)[C@H]4C[C@@H](O)[C@]5(C)[C@@H](C6=CC(=O)OC6)CC[C@]5(O)[C@@H]4CC[C@]3(O)C2)[C@H](O)[C@H](O)[C@@H]1O [ANTIALLOSIDE] | 0.11 µg/mL (≈ 0.194 µM) | 0.062 µg/mL (≈ 0.109 µM) | 0.12 µg/mL (≈ 0.212 µM) | 0.046 µg/mL (≈ 0.0812 µM) | 0.068 µg/mL (≈ 0.12 µM) |  | 0.12 µg/mL (≈ 0.212 µM) | 0.065 µg/mL (≈ 0.115 µM) | 0.085 µg/mL (≈ 0.15 µM) | 0.15 µg/mL (≈ 0.265 µM) | 0.075 µg/mL (≈ 0.132 µM) |  |  |  | 
C[C@H]1O[C@@H](O[C@H]2CC[C@]3(C=O)[C@H]4CC[C@]5(C)[C@@H](C6=CC(=O)OC6)CC[C@]5(O)[C@@H]4CC[C@]3(O)C2)[C@H](O)[C@H](O)[C@H]1O[C@@H]1O[C@H](CO)[C@@H](O)[C@H](O)[C@H]1O | 0.94 µg/mL (≈ 1.32 µM) | 0.53 µg/mL (≈ 0.744 µM) | 0.16 µg/mL (≈ 0.224 µM) | 0.12 µg/mL (≈ 0.168 µM) | 0.51 µg/mL (≈ 0.716 µM) |  | 0.58 µg/mL (≈ 0.814 µM) | 1.5 µg/mL (≈ 2.1 µM) | 0.6 µg/mL (≈ 0.842 µM) | 1.9 µg/mL (≈ 2.67 µM) | 1.7 µg/mL (≈ 2.39 µM) |  |  |  | 
CO[C@H]1[C@@H](O[C@H]2CC[C@]3(C=O)[C@H]4C[C@@H](O)[C@]5(C)[C@@H](C6=CC(=O)OC6)CC[C@]5(O)[C@@H]4CC[C@]3(O)C2)O[C@H](C)[C@@H](O)[C@@H]1O [TOXICARIOSIDE B] | 0.11 µg/mL (≈ 0.189 µM) | 0.063 µg/mL (≈ 0.108 µM) | 0.12 µg/mL (≈ 0.207 µM) | 0.058 µg/mL (≈ 0.0999 µM) | 0.07 µg/mL (≈ 0.121 µM) |  | 0.092 µg/mL (≈ 0.158 µM) | 0.13 µg/mL (≈ 0.224 µM) | 0.091 µg/mL (≈ 0.157 µM) | 0.13 µg/mL (≈ 0.224 µM) | 0.14 µg/mL (≈ 0.241 µM) |  |  |  | 
C[C@H]1O[C@H](O[C@H]2CC[C@]3(C(=O)O)[C@H]4C[C@@H](O)[C@]5(C)[C@@H](C6=CC(=O)OC6)CC[C@]5(O)[C@@H]4CC[C@]3(O)C2)[C@H](O)[C@H](O)[C@H]1O [ANTIAROSIDE H] | 2.5 µg/mL (≈ 4.29 µM) | 1.4 µg/mL (≈ 2.4 µM) | 1.3 µg/mL (≈ 2.23 µM) | 0.76 µg/mL (≈ 1.3 µM) | 1.5 µg/mL (≈ 2.57 µM) |  | 3.1 µg/mL (≈ 5.32 µM) | 5.9 µg/mL (≈ 10.1 µM) | 1.8 µg/mL (≈ 3.09 µM) | 7.3 µg/mL (≈ 12.5 µM) | 7.1 µg/mL (≈ 12.2 µM) |  |  |  | 
C[C@]12[C@H](O)C[C@H]3[C@@H](CC[C@]4(O)CCCC[C@]34C=O)[C@@]1(O)CC[C@@H]2C1=CC(=O)OC1 [ANTIARIGENIN] | 4.5 µg/mL (≈ 11.1 µM) | 0.12 µg/mL (≈ 0.297 µM) | 0.41 µg/mL (≈ 1.01 µM) | 0.59 µg/mL (≈ 1.46 µM) | 1.3 µg/mL (≈ 3.21 µM) |  | 1.3 µg/mL (≈ 3.21 µM) | 5.3 µg/mL (≈ 13.1 µM) | 1.2 µg/mL (≈ 2.97 µM) | 4.6 µg/mL (≈ 11.4 µM) | 5.1 µg/mL (≈ 12.6 µM) |  |  |  | 
C[C@H]1O[C@H](O[C@H]2CC[C@]3(C=O)[C@H]4C[C@@H](O)[C@]5(C)[C@@H](C6=CC(=O)OC6)CC[C@]5(O)[C@@H]4CC[C@]3(O)C2)[C@H](O)[C@H](O)[C@H]1O | 0.15 µg/mL (≈ 0.265 µM) | 0.058 µg/mL (≈ 0.102 µM) | 0.13 µg/mL (≈ 0.229 µM) | 0.059 µg/mL (≈ 0.104 µM) | 0.072 µg/mL (≈ 0.127 µM) |  | 0.1 µg/mL (≈ 0.176 µM) | 0.14 µg/mL (≈ 0.247 µM) | 0.0044 µg/mL (≈ 0.00777 µM) | 0.017 µg/mL (≈ 0.03 µM) | 0.15 µg/mL (≈ 0.265 µM) |  |  |  | 
C[C@@H]1O[C@@H](O[C@@H]2CC[C@@]3(CO)[C@H](CC[C@@H]4[C@@H]3CC[C@]3(C)[C@@H](C5=CC(=O)OC5)CC[C@]43O)C2)[C@H](O)[C@H](O)[C@H]1O[C@@H]1O[C@H](CO)[C@@H](O)[C@H](O)[C@H]1O [ANTIAROSIDE D] | 1.9 µg/mL (≈ 2.72 µM) | 0.74 µg/mL (≈ 1.06 µM) | 0.31 µg/mL (≈ 0.444 µM) | 0.38 µg/mL (≈ 0.544 µM) | 0.93 µg/mL (≈ 1.33 µM) |  | 1 µg/mL (≈ 1.43 µM) | 1.7 µg/mL (≈ 2.43 µM) | 0.53 µg/mL (≈ 0.758 µM) | 4.2 µg/mL (≈ 6.01 µM) | 1.9 µg/mL (≈ 2.72 µM) |  |  |  | 

From ChEMBL document CHEMBL3120107, “Cytotoxic cardiac glycosides and coumarins from Antiaris toxicaria” (2014)
